For data set [1], the system named is Molluscum contagiosum virus. The data set can be described thus: The relaxation activity of MCV topoisomerase was assayed at 100 electrophoresis; No Inhibition. It counts as functional, organism-based. The method in brief:
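Counterscreen against the type 1B topoisomerase of molluscum contagiosum virus (MCV). Relaxation of supercoiled plasmid DNA was followed by the change in its mobility on agarose gel electrophoresis, with compound present.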

A short description of data set [2]: The compound was tested for toxicity using MTT cytotoxicity assay in Hela cell culture, activity expressed as LD50 value. Type of data set: cell-based. To be noted: human, HeLa cells; read-out: LD50 (the source's name). The method in brief: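 HeLa cells in culture exposed to a range of compound concentrations; viability read out with MTT dye; LD50 derived from the concentration series.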
On the technique in general: Tetrazolium assays rely on reduction of a dye to a coloured formazan, in cell work by metabolically active cells.

The target in data set [3] is Human immunodeficiency virus type 1 integrase (Human immunodeficiency virus 1, UniProt Q7ZJM1). Kind of data set: Inhibitory activity against integrase as yield of terminal cleavage products. The gist of the method: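 Purified HIV-1 integrase incubated with an end-labeled substrate oligonucleotide across a compound titration. Products separated by electrophoresis and visualized by autoradiography; terminal cleavage product quantitated relative to positive control without inhibitor.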
Sequence of Human immunodeficiency virus type 1 integrase (Q7ZJM1 whole entry): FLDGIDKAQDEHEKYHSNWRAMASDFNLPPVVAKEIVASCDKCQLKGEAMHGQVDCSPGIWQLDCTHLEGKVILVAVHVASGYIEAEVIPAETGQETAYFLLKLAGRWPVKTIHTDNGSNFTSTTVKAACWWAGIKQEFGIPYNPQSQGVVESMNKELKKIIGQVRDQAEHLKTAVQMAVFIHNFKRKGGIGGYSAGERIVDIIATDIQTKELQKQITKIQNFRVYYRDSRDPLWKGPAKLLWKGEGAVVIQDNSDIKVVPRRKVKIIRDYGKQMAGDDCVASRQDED

In data set [4] the test system is Molluscum contagiosum virus. Kind of data set: The relaxation activity of MCV topoisomerase was assayed at 500 electrophoresis; No Inhibition. It counts as functional, organism-based. The gist of the method:
(§1)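 Type 1B topoisomerase of molluscum contagiosum virus; relaxation of supercoiled plasmid DNA monitored by mobility shift on agarose gel electrophoresis.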

Data set [5] has as its system Molluscum contagiosum virus. The data set can be described thus: The relaxation activity of MCV topoisomerase was assayed at 170 electrophoresis; No Inhibition. It counts as functional, organism-based. The gist of the method:
as §1

In data set [6] the test system is Human immunodeficiency virus 1. Kind of data set: The compound was tested in vitro for inhibition of PIC (preintegrated complexes) from HIV-1 infected cells. Type of data set: functional. The method in brief: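 Preintegration complexes isolated from HIV-1-infected cells used as integration source; mixed with naked DNA target and incubated 37 °C for 1 h in presence of compound.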

Consider six compounds from ChEMBL document CHEMBL1132222, “Lamellarin alpha 20-sulfate, an inhibitor of HIV-1 integrase active against HIV-1 virus in cell culture” (J Med Chem, 1999).

Values joined by “and” are separate entries in the source; they are usually repeats but may differ in a detail not shown here. Equal entries are not always repeated. Active and inactive are the calls of the source. The calls are words filed in the database; no cut-off is given here.

For orientation: IC50 means the concentration that gives 50% inhibition. A high value points to weaker potency. With `COc1ccc(-c2c3c4cc(OC)c(O)cc4oc(=O)c3n3ccc4cc(O)c(OC)cc4c23)cc1O`, the inhibition entry in data set [1] was “inactive”. In data set [2], the CC50 amounted to 5 µM. Further, the IC50 in data set [3] is 18 µM and 19 µM.
`COc1ccc(-c2c3n(c4c(=O)oc5cc(OS(=O)(=O)O)c(OC)cc5c24)CCc2cc(OC)c(OC)cc2-3)cc1O`: the inhibition result in data set [4] was “inactive”. Besides, the CC50 in data set [2] stood at 145 µM. For the same compound, in data set [3], the IC50 was 34 µM and 25 µM.
Turning to `COc1ccc(-c2c3c4cc(OC)c(OS(=O)(=O)O)cc4oc(=O)c3n3ccc4cc(OC)c(OC)cc4c23)cc1O`, the inhibition entry in data set [5] is “inactive”. In data set [2], the CC50 came out at 274 µM. The IC50 in data set [3] is 16 µM and 22 µM; in data set [6], 88 µM.
With `COc1ccc(-c2c3c4cc(OC)c(O)cc4oc(=O)c3n3ccc4c(OC)c(OC)c(OC)cc4c23)cc1O`, the inhibition result in data set [5] is “inactive”. In addition, in data set [2], the CC50 is 28 µM. Besides, the IC50 in data set [3] was 19 µM and 14 µM.
On to `COc1ccc(-c2c3n(c4c(=O)oc5cc(O)c(OC)cc5c24)CCc2c-3cc(OC)c(OC)c2OC)cc1O`, for which the inhibition entry in data set [1] is “inactive”. In addition, the CC50 in data set [2] came to 27 µM. The IC50 in data set [3] is 27 µM and 24 µM.
As for `COc1ccc(-c2c3n(c4c(=O)oc5cc(OS(=O)(=O)O)c(OC)cc5c24)C(O)Cc2c-3cc(OC)c(OC)c2OC)cc1O` (centres undefined), the inhibition entry in data set [4] is “inactive”. In addition, the CC50 in data set [2] was 130 µM. Moreover, the IC50 in data set [3] was 73 µM and 51 µM.
